According to ChEMBL document CHEMBL1130014, “Mixed bis(thiosemicarbazone) ligands for the preparation of copper radiopharmaceuticals: synthesis and evaluation of tetradentate ligands containing two dissimilar thiosemicarbazone functions” (J Med Chem, 1997):

Columns and labels:
Rattus norvegicus [1] = species on record: Rattus norvegicus; assay: […] uptake of compound was determined in rat brain at 5 min following femoral injection of radiotracer; type: functional
Method in brief: (§1)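 Sprague–Dawley rats under ether anesthesia received the ⁶⁷Cu complex (~2 µCi in 0.2 mL) into the femoral vein. Dosing solution was saline with ca. 5% ethanol and ≤0.5% DMSO, filtered at 0.2 µm, with radiochemical purity by silica TLC (ethanol). Organ radioactivity is expressed as % injected dose per organ. Mean ± SD, three rats per time point.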

Rattus norvegicus [2] = species on record: Rattus norvegicus; assay: […] uptake of compound was determined in rat heart at 5 min following femoral injection of radiotracer; type: functional, Myocardium; method in brief: as §1
Rattus norvegicus [3] = species on record: Rattus norvegicus; assay: […] uptake of compound was determined in rat heart at 1 min following femoral injection of radiotracer; type: functional, Myocardium; method in brief: as §1
Rattus norvegicus [4] = species on record: Rattus norvegicus; assay: […] uptake of compound was determined in rat brain at 1 min following femoral injection of radiotracer; type: functional; method in brief: as §1
Rattus norvegicus [5] = species on record: Rattus norvegicus; assay: […] uptake of compound was determined in rat brain at 120 min following femoral injection of radiotracer; type: functional; method in brief: as §1
Rattus norvegicus [6] = species on record: Rattus norvegicus; assay: […] uptake of compound was determined in rat heart at 120 min following femoral injection of radiotracer; type: functional, Myocardium; method in brief: as §1
[7] = biological target: Serum albumin (Canis lupus familiaris) (UniProt P49822); assay: Binding of compound in order to assess the amount of free (non-albumin-associated) radiotracer present in solutions of dog serum albumin (35 mg/mL saline)
Sequence of Serum albumin (Canis lupus familiaris) (P49822 whole entry, looked up): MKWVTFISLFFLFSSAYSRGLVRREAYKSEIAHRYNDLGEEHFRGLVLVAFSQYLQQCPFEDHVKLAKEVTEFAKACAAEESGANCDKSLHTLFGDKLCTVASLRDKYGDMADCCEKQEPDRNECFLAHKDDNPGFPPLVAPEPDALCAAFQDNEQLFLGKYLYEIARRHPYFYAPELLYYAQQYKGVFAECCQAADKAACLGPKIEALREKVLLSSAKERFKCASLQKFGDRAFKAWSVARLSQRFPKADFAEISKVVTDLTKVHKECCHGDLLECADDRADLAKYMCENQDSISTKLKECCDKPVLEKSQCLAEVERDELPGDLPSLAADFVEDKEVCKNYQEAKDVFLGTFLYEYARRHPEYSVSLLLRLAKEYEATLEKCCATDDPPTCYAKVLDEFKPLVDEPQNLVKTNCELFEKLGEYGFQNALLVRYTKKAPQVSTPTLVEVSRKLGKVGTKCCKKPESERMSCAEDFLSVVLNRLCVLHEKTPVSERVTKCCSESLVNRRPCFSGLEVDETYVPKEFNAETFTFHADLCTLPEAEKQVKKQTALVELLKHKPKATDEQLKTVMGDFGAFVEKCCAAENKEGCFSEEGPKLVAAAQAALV

Albumin = Albumin (Homo sapiens, UniProt P02768); assay: Binding of compound in order to assess the amount of free (non-albumin-associated) radiotracer present in solutions of human serum albumin (35 mg/mL saline)
Sequence of Albumin (P02768 whole entry): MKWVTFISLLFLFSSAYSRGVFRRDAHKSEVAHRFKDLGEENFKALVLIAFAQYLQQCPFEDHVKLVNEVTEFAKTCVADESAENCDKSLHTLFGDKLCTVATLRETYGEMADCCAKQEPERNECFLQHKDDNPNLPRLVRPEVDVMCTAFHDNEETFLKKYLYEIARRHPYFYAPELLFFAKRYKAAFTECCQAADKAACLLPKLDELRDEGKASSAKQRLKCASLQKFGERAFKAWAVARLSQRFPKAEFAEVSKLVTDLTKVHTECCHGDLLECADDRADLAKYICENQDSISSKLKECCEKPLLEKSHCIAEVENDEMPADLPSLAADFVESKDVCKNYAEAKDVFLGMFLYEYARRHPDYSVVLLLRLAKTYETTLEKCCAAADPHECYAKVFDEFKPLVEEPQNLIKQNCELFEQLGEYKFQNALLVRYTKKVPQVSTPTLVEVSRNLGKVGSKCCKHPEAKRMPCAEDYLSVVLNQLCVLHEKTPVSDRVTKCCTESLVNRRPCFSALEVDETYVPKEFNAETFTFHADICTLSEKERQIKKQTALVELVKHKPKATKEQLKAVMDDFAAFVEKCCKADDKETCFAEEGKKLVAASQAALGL
Method in brief: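 ⁶⁷Cu complex (1–2 µL per 1 mL) mixed into freshly prepared albumin in normal saline. Within 2 min, loaded into 30,000 Da NMWL centrifugal ultrafilters and spun at once at 1000g, 20 min, 20 °C, 45° fixed-angle rotor. Filtrate and unfiltered solution γ-counted. Free % is the protein filtrate/unfiltered ratio divided by the same ratio in protein-free saline, ×100. Mean ± SD of 6–12 measurements.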

Row | Free complex [7] [%] | Free complex (Albumin) [%] | Compound | Dose (Rattus norvegicus [1]) [%] | Dose (Rattus norvegicus [2]) [%] | Dose (Rattus norvegicus [3]) [%] | Dose (Rattus norvegicus [4]) [%] | Dose (Rattus norvegicus [5]) [%] | Dose (Rattus norvegicus [6]) [%]
1 | – | – | C/N=C(\S)N/N=C(C)/C=N/N=C(/N)S | 1.81 | 2.86 | 2.84 | 1.72 | 1.67 | 2.59
2 | – | – | CC(/C=N/N=C(/N)S)=N\N=C(\N)S [PYRUVALDEHYDE BIS(THIOSEMICARBAZONE)(PTS)] | 0.29 | 2.3 | 2.8 | 0.46 | – | –
3 | 30.3 | 37 | Propyl glyoxal bis(thiosemicarbazone)(67Cu-n-PrTS) | – | – | – | – | – | –
4 | 57.4 | 10.4 | Copper complex of Propane-1,2-diylidene-N-thiourea-N-amino-methylaminomethanethione [listing 1 of 2 here] | – | – | – | – | – | –
5 | – | – | C/N=C(\S)N/N=C(C)/C=N/N=C(\S)N(C)C | 1.8 | 1.27 | 1.43 | 2.76 | 1.63 | 0.89
6 | – | – | C/N=C(\S)N/N=C/C(C)=N/N=C(/N)S | 1.37 | 2.44 | 2.73 | 1.4 | 1.1 | 2.03
7 | – | – | C/N=C(\S)N/N=C/C(C)=N/N/C(S)=N/C | 3 | 3.4 | 2.7 | 3 | 3.2 | 3.3
8 | – | – | CC(/C=N/N=C(\S)N(C)C)=N\N=C(\N)S | 1.97 | 1.23 | 1.59 | 2.79 | 1.98 | 1.05
9 | 25.7 | 5.4 | Copper complex of Propane-1,2-diylidene-N-amino-methylaminomethanethione-N-amino-dimethylaminomethanethione | – | – | – | – | – | –
10 | 46.5 | 8.6 | Copper complex of Propane-1,2-diylidene-N-thiourea-N-amino-methylaminomethanethione [listing 2 of 2 here] | – | – | – | – | – | –
11 | 57.6 | 17.2 | Copper complex of Propane-1,2-diylidene-N-thiourea-N-amino-dimethylaminomethanethione | – | – | – | – | – | –
12 | – | – | CC(/C=N/N=C(\S)N(C)C)=N\N=C(/S)N(C)C | 2.2 | 0.43 | 0.97 | 3.1 | – | –
